# Data published in ChEMBL document CHEMBL4513216, “Probing the Open Global Health Chemical Diversity Library for Multistage-Active Starting Points for Next-Generation Antimalarials” (ACS Infect Dis, 2020).
# Experiment: Toxicity liver stage against HepG2, at 10uM
# Type: cell-based
# Design: test concentration 10 uM, cell line HepG2-A16-CD81EGFP
# Settings: human, HepG2-A16-CD81EGFP cells; read-out: INHIBITION
# Outline: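 Uninfected HepG2-A16-CD81EGFP cells, 3 × 10^3 per well, 1536-well, plated on prespotted compound at 10 μM final, parasite-free screening media added to match infected plates; puromycin 10 μM positive, DMSO 0.5% negative; run in parallel with 48 h PbLuc assay at 37 °C, 5% CO2; viability by CellTiter-Glo luminescence, normalized to controls.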
row,Compound,cytotoxicity at 10 µM
1,CCc1cc(=O)[nH]c(-n2nc(C3CC3)cc2NC(=O)C2CC2)n1,26.5%
2,CCN1C[C@@H]2[C@@H](OC)CCN(C(=O)Cc3ccsc3)[C@@H]2C1,0.11%
3,CCCOC(C)Cn1ccc2[nH]c(=O)c(C#N)cc2c1=O (centres undefined),7.39%
4,CN(Cc1cccs1)Cc1nnsc1Cl,-5.65%
5,CC(C)(C)c1nc(CN(CCC2CCCCC2)CC(N)=O)no1,-3.08%
6,CN1C(=O)C2(CCNCC2)c2cc(F)ccc21,-115%
7,C1CN(c2nc(C3CC3)no2)CCN(C2CCOCC2)C1,0.442%
8,Cc1n[nH]c(C)c1NC(=O)CN1CCCC(CNC(=O)C(C)(C)C)C1 (centres undefined),-4.64%
9,O=S(=O)(C1CC1)N1CCn2c(Cn3cccn3)cnc2C1,12.4%
10,c1cnc(N2CCO[C@H]3CN(Cc4c[nH]cn4)C[C@H]32)cn1,9.49%
11,Cc1cc(N2CCCC(c3nccnc3N(C)C)C2)ncn1 (centres undefined),-1.77%
12,CC(C)N1CCC(Cc2cc(-c3cccc(C(=O)O)c3)ncn2)CC1,-8.99%
13,O=C(Cc1csc(N2CCNC2=O)n1)NC1(c2ccccc2)CCC1,-135%
14,CCOCc1nc2c(c(NC(COC)c3ccccn3)n1)CCNCC2 (centres undefined),-3.21%
15,CCN1CCCC(C)(C(=O)NCc2nnnn2-c2ccccc2)C1 (centres undefined),-17.7%
16,Cc1[nH]c2c(F)cccc2c1CC(=O)N1CCC(NS(C)(=O)=O)CC1,7.58%
17,O=C(Nc1nc2c(s1)CN(S(=O)(=O)C1CC1)CC2)c1c(F)cccc1F,-14.1%
18,CN1CC=C(c2noc(CCC(=O)N3CCc4ccccc4C3)n2)CC1,6.97%
19,CCc1noc(C)c1-c1nc(Cc2cccs2)nn1C1CCN(C)CC1,-17.3%
20,Cc1c[nH]nc1C1CCN(C(=O)Cn2cccn2)C1 (centres undefined),3.09%
21,CNC(=O)C1Cn2ccnc2C2(CCN(C(=O)c3ccoc3C)CC2)O1 (centres undefined),-157%

row,Compound,cytotoxicity at 10 µM
1,COCCOc1ccc(NC(=O)N(C)Cc2ccsc2)cn1,-2.81%
2,NC(=O)c1noc(Cn2ncc3ccccc3c2=O)n1,-1.26%
3,Cc1cnc(N2C(=O)CSC2c2ccc(N(C)C)cc2)s1 (centres undefined),6.07%
4,CCOCCCNC(=O)c1cccn1Cc1cccnc1,-43.8%
5,CN1CCOC(C(=O)N2CCCC(C)(C)CC2)C1 (centres undefined),6.67%
6,Cc1ccc(C(=O)O)c(N2CC(C)(C)[C@@](C)(O)C2)n1,4.5%
7,COc1ncccc1CN1CCc2[nH]cnc2C1CCSC (centres undefined),-13.7%
8,O=C(NCCO)c1coc(CN2CCN(c3ccccc3F)CC2)n1,-11.2%
9,CS(=O)(=O)CC(=O)N1C[C@@H]2COC[C@]2(c2nnc(C3CC3)o2)C1,-13.1%
10,COc1ccc(NC(=O)N2CCOCC(CN(C)C)C2)c(C)c1 (centres undefined),0.124%
11,COC(=O)CN(Cc1ccccc1C)C(=O)C1CCC1,-3.64%
12,CCCOCCN1CCc2[nH]c(-c3ccccc3)nc2C1,-124%
13,COCCN1CCc2cc(C(=O)N(C)C)c(NCC3CC3)nc2CC1,4.44%
14,O=C(c1ccc(Cl)cc1)N1CCC2(C1)C(=O)Nc1ccccc12 (centres undefined),1.91%
15,CC(C)c1nc(CN(C)Cc2ccc(F)cc2)cs1,-8.81%
16,CN1C(=O)CCN(C(=O)C2CCCCC2)c2ccccc21,20.8%
17,Cn1cc(CN2C[C@H]3CCC[C@@]3(COc3ccccn3)C2)cn1,-107%
18,CCNC(=O)C1CCCN(c2cccc(C(F)(F)F)n2)C1 (centres undefined),3.4%
19,COCC(C)N(C)C(=O)NC1CCN(c2ncccn2)CC1 (centres undefined),-12.5%
20,CCOC(=O)Cc1n[nH]c(-c2cncc(Br)c2)n1,3.24%
21,CNC(=O)Cc1n[nH]c(-c2cncc(Br)c2)n1,-4.97%

row,Compound,cytotoxicity at 10 µM
1,COCCN(Cc1cccs1)C(=O)c1ccc(=O)n(C)c1,-4.78%
2,CC(O)CN1CCC(CNCc2cccc(C(=O)N(C)C)c2)CC1 (centres undefined),-12.8%
3,CCc1noc(CN2CCCN(Cc3cccs3)CC2)n1,2.76%
4,CCN1CCOCC12CCN(C(=O)c1ccsc1)CC2,-146%
5,Cc1oc(-c2cccc(F)c2F)nc1CN(C)CCC(C)(C)O,-4.47%
6,CCCNCc1cn(Cc2ccccc2)nc1-c1cccnc1,5.13%
7,CN(Cc1cnc2ccccc2c1)C(=O)C(c1ccccc1F)N(C)C (centres undefined),-6.88%
8,CSc1ccc(OCCN2CCNC(=O)CC2)cc1,5.59%
9,C[C@H](O)CNc1cc(-c2ccccc2)ncn1,-11.2%
10,CCOCCC(=O)Nc1cccc(Cl)c1COC,-3.81%
11,CN1CCCC1CCn1ccnc1-c1ccc2ccccc2n1 (centres undefined),0.0773%
12,CCc1c(C)n(C)c2nc3ccccc3n2c1=O,5.94%
13,CCn1cnnc1CNC(=O)N1CCOCC1,3.66%
14,CCc1cnc(C)nc1NCc1nc(COC)no1,3.24%
15,O=C(c1ccccc1)N1C[C@@H]2CCCO[C@@H]2[C@H](N2CCOCC2)C1,-8.81%
16,CC(=O)N(C)c1nc(CN2CCN(c3nccs3)CC2)cs1,-12.5%
17,C=C(C)COc1ccccc1C(=O)NCCc1nncn1C,-3.06%
18,COCCN(Cc1ccc(F)cc1Cl)C(=O)c1ccc(=O)[nH]n1,0.469%
19,Nc1ccnn1C1CCN(Cc2ccccc2)C1 (centres undefined),6.36%
20,O=C(O)c1cc2c(nc1N1CCCC1)CCN(C1CCOCC1)CC2,3.02%
21,CCSCCC(=O)NCc1cc2n(n1)CCN(C(=O)N(C)C)C2,-5.38%

row,Compound,cytotoxicity at 10 µM
1,Cc1nc(CN2CCOC(CN(C)c3cccnn3)C2)cs1 (centres undefined),0.938%
2,CCCN(C)S(=O)(=O)N1CCCC1c1ccco1 (centres undefined),-8.72%
3,CN1CCC(Cc2cccc(-c3cc(F)ccc3C(=O)O)n2)CC1,-3.22%
4,Cc1nnc2n1CCN(C(=O)C(C)Oc1ccc(C#N)cc1)C2 (centres undefined),-0.643%
5,Cc1oncc1S(=O)(=O)N1CCCC(C)(Cc2ccc3c(c2)OCO3)C1 (centres undefined),1.3%
6,CS(=O)(=O)NCCNC(=O)C1(c2ccc(F)cc2)CC1,1.93%
7,Fc1ccc(CN2CCO[C@H]3[C@H](Oc4ccccn4)CC[C@@H]32)cc1,6.44%
8,CCn1c(-c2ccccc2)nn(CC(=O)NCCc2ccc(C)s2)c1=O,7.69%
9,COc1ccc(-c2ccccc2CCN)c(OC)c1,8.95%
10,Cn1cc(CN2CCc3ccc(=O)n(Cc4ccncc4)c3CC2)cn1,3.97%
11,COCC1CC2(CCN(C(=O)c3oc4ccccc4c3C)CC2)CO1 (centres undefined),-141%
12,CC(C)NC(=O)N1CCCC(c2nnc(CN3CCOCC3)n2C)C1 (centres undefined),-0.392%
13,CCOCC(=O)N1C[C@@H]2COC[C@H](c3nc(C)no3)[C@@H]2C1,-11.1%
14,CC(C)n1nc(Cn2cccn2)c2c1CN(C1CCOCC1)C2,6.98%
15,CCOc1ccc(NC(=O)N2CCC(n3cncn3)CC2)cc1Cl,-7.22%
16,CCc1nccn1C1CCCN(C(=O)c2csc(NC(C)=O)n2)C1 (centres undefined),-13%
17,Cc1ccc(-c2nc(CN3CCCC(C(=O)N(C)C)C3)cs2)o1 (centres undefined),-14%
18,Cc1ccoc1C(=O)NCc1ccnc(OCC(F)(F)F)c1,-7.8%
19,CCOCCCC(=O)Nc1c(-c2ccc(F)cc2)ncn1C,-9.19%
20,CC(=O)N1CCCN(C(=O)NCCNc2cnccn2)CC1,-2.28%
21,CCO[C@H]1CN(C)C[C@@H]1NC(=O)c1cc(C)nc2ccc(C)cc12,4.15%
